This is an account of results in publication PMC4777266 (Pharmacology Research & Perspectives, 2016).

Data set [1] is described as follows: Excretion and mass balance. The class given is in vivo, male CD‐1 mice.
Data set [2] in a line: Plasma metabolite profiles. The class given is in vivo, male CD‐1 mice. Conditions: for AUC0‐48 h of radiolabeled component in plasma (% AUC of total RA): pool of 2 mice; for Highest plasma concentration: at 30 min after dosing.
Data set [3] is described as follows: Metabolite profiles in selected tissues 1 h p.d. The class given is in vivo, male CD‐1 mice. Conditions: single iv 1 mg/kg, text: % of total radioactivity in the tissue.
A short description of data set [4]: Quantitative whole-body autoradiography. Type of data set: in vivo, male CD‐1 mice. A digest of the protocol:
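The same single 1 mg/kg i.v. tritium-label dose was given to male CD-1 mice. At 0.167, 1, 2, 24 and 48 h, mice were killed under deep isoflurane and frozen in hexane/dry ice at −70°C. 40 µm whole-body sections were exposed to imaging plates for 2 weeks at room temperature and scanned at 50 µm. Densitometry used blood calibrators. Tissue:blood Cmax/AUClast ratios were derived, AUC by linear trapezoidal rule.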

Data set [5] can be described thus: Tolerability of the single intravenous administration. The class given is in vivo. As to conditions: mice.
Data set [6] is described as follows: Blood/plasma pharmacokinetics of total radiolabeled components. The class given is in vivo, male CD‐1 mice. As to conditions: dried blood and plasma; i.v. 1 mg/kg. In outline:
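Male albino CD-1 mice (30-36 g, 8-10 weeks) got one i.v. saphenous bolus of 1 mg/kg tritiated test nucleoside in 0.9% NaCl (2 mL/kg, 53-67 MBq/kg) under light isoflurane. EDTA blood was drawn at 0.083-48 h, two samples per mouse, n = 1 per time point. Plasma was spun 3000 g, 10 min, 4°C. Aliquots were dried at 37°C to remove tritiated water, then counted by LSC. Noncompartmental PK was used.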

Where [7] appears, read: 0–48 h, single iv 1 mg/kg, average of n = 2.
Where [8] appears, read: single iv 1 mg/kg, average of n = 2, 1 mg/kg.
Where [9] appears, read: male, CD-1, mouse, plasma, iv, 1 mg/kg.
[10] abbreviates: single iv 1 mg/kg, average of n = 2.

Usually AUC stands for the area under the concentration-time curve, a measure of exposure. As for `Nc1cc[nH]c(=O)n1` [Metabolite M2, cytosine], the “Amount of radiolabeled component, total excretion (urine + feces)” value (“Amount … (urine + feces)” below) in data set [1] (setting [7]) is 0.0771 % of RA dose. Also, the “Amount of radiolabeled component in urine (0–48 h)” value in data set [1] (setting [8]) is 0.0771 % of RA dose. In addition, in data set [2] (setting [9]), the AUC turned out to be 0.461 µM·h, the concentration at 0.5 h was determined as 38.9 nM, the concentration at 1 h stood at 33.3 nM and the concentration at 2 h stood at 7.1 nM. In data set [2] (setting [9]), the concentration at 4 h was 22.6 nM, the concentration at 8 h was determined as 11.1 nM, the concentration at 24 h was found to be 5.7 nM and the concentration at 48 h turned out to be 9.6 nM. Further, the “AUC0‐48 h of radiolabeled component in plasma (% AUC of total RA)” value (from here on “AUC0‐48 h … in plasma (% AUC of total RA)”) in data set [2] (single iv 1 mg/kg) is given as 8.11 % AUC of total RA. In addition, in data set [3], the “Amount of radiolabeled component in heart” value (“Amount … in heart” below) is 6.81%, the “Amount of radiolabeled component in liver” value (“Amount … in liver” for short) is 17.8%, the “Amount of radiolabeled component in lung” value was 2.41% and the “Amount of radiolabeled component in spleen” value (from here on “Amount … in spleen”) stood at 3.62%.
As for `O=c1cc[nH]c(=O)[nH]1` [Metabolite M3, uracil], the “Amount … (urine + feces)” value in data set [1] (setting [7]) is recorded as 4.03 % of RA dose. Moreover, in data set [1] (setting [10]), the “Amount of radiolabeled component in feces (0–48)” value (shortened to “Amount … (0–48)”) is reported as 0.418 % of RA dose. For the same compound, the Highest plasma concentration in data set [2] came to 0.1 µmol/L. Moreover, in data set [2] (setting [9]), the AUC was 1.34 µM·h, the concentration at 0.083 h stood at 14.2 nM, the concentration at 0.5 h amounted to 144 nM and the concentration at 1 h amounted to 109 nM. In addition, in data set [2] (setting [9]), the concentration at 2 h amounted to 87.5 nM, the concentration at 4 h stood at 63.5 nM, the concentration at 8 h amounted to 36.8 nM and the concentration at 24 h was 14.5 nM. In addition, in data set [2] (setting [9]), the concentration at 48 h worked out at 17.5 nM. Further, in data set [2] (single iv 1 mg/kg), the “AUC0‐48 h … in plasma (% AUC of total RA)” value is 23.6 % AUC of total RA. Besides, in data set [3], the “Amount … in heart” value came out at 46.6%, the “Amount of radiolabeled component in kidney” value is on record as 89.4%, the “Amount … in liver” value came to 28.8% and the “Amount of radiolabeled component in lung” value is 83.4%. Further, in data set [3], the “Amount of radiolabeled component in salivary gland” value amounted to 90.9% and the “Amount … in spleen” value turned out to be 57.9%.
For `O=c1ccn([C@@H]2O[C@H](CO)[C@@H](O)[C@H]2O)c(=O)[nH]1` [Metabolite M1, uridine], in data set [1] (setting [7]), the “Amount … (urine + feces)” value is recorded as 0.156 % of RA dose. For the same compound, the Highest plasma concentration in data set [2] turned out to be 0.2 µmol/L. In addition, in data set [2] (setting [9]), the AUC came out at 1.87 µM·h, the concentration at 0.083 h worked out at 5.1 nM, the concentration at 0.5 h came to 170 nM and the concentration at 1 h stood at 108 nM. Further, in data set [2] (setting [9]), the concentration at 2 h worked out at 130 nM, the concentration at 4 h was 104 nM, the concentration at 8 h stood at 43.4 nM and the concentration at 24 h amounted to 26.9 nM. The concentration at 48 h in data set [2] (setting [9]) was 18.8 nM. In data set [2] (single iv 1 mg/kg), the “AUC0‐48 h … in plasma (% AUC of total RA)” value was 32.8 % AUC of total RA. For the same compound, in data set [3], the “Amount … in heart” value came to 28.4%, the “Amount of radiolabeled component in kidney” value is 10.6%, the “Amount … in liver” value came out at 47.6% and the “Amount of radiolabeled component in lung” value was found to be 2.31%. In addition, in data set [3], the “Amount of radiolabeled component in salivary gland” value worked out at 6.88% and the “Amount … in spleen” value is 32.9%.
For orientation: clearance means the rate of elimination divided by the concentration. By Cmax is commonly meant the maximum level reached in the sampled fluid or tissue. In the case of `CO[C@@H]1[C@H](O)[C@@H](CO)O[C@H]1n1ccc(=O)[nH]c1=O` [2′O‐methyluridine, 2′‐O‐methyluridine], the “Time up to which total radiolabeled components detectable in the brain” value in data set [4] (QWBA) was “up to 48 h”. The “Cmax tissue over blood ratio” value in data set [4] (other matrices) is reported as “smaller than 2”. Also, the “Share of matrices with AUClast greater than that of blood” value in data set [4] (total radiolabeled components) is listed as “more than 90%”. Besides, the Tolerability entry in data set [5] was “well tolerated”. Besides, the “Total detected radioactivity, total excretion (urine + feces)” value in data set [1] (0–48 h, single iv 1 mg/kg) was 48.3 % of RA dose. In addition, the “Amount … (urine + feces)” value in data set [1] (setting [7]) is given as 31.7 % of RA dose. Besides, the “Overall recovery of radioactivity (mass balance)” value in data set [1] (48 h, urine, feces, carcass and tritiated water) came out at 102.3%. Besides, the “Radioactivity in carcass 48 h” value in data set [1] (48 h p.d., single iv 1 mg/kg) is given as 38.6 % of RA dose. Further, the “Radioactivity in cage wash (0–48)” value in data set [1] (single iv 1 mg/kg) is listed as 6.81 % of RA dose. Moreover, in data set [1] (setting [10]), the “Amount of radiolabeled component in urine (0–48 h)” value is 31.2 % of RA dose; the “Total detected radioactivity in feces (0–48)” value was 2.34 % of RA dose; the “Total detected radioactivity in urine (0–48 h), without cage wash” value was 45.9 % of RA dose. Besides, in data set [1] (setting [8]), the “Amount … (0–48)” value is recorded as 0.489 % of RA dose. For the same compound, the “Total detected radiolabeled components, concentration in dried plasma” value in data set [2] (0.083 h postdose, single iv 1 mg/kg) was 0.446 µmol/L. Moreover, in data set [2] (0.5 h postdose, single iv 1 mg/kg), the “Total detected radiolabeled components, concentration in dried plasma” value was 0.617 µmol/L. For the same compound, in data set [2] (1 h postdose, single iv 1 mg/kg), the “Total detected radiolabeled components, concentration in dried plasma” value stood at 0.343 µmol/L. Further, in data set [2] (2 h postdose, single iv 1 mg/kg), the “Total detected radiolabeled components, concentration in dried plasma” value worked out at 0.270 µmol/L. Also, in data set [2] (4 h postdose, single iv 1 mg/kg), the “Total detected radiolabeled components, concentration in dried plasma” value was 0.241 µmol/L. Also, the “Total detected radiolabeled components, concentration in dried plasma” value in data set [2] (8 h postdose, single iv 1 mg/kg) is 0.134 µmol/L. In addition, the “Total detected radiolabeled components, concentration in dried plasma” value in data set [2] (24 h postdose, single iv 1 mg/kg) was found to be 0.080 µmol/L. Further, in data set [2] (48 h postdose, single iv 1 mg/kg), the “Total detected radiolabeled components, concentration in dried plasma” value amounted to 0.0781 µmol/L. Further, the “Time up to which detectable in plasma” value in data set [2] (after i.v. dosing 1 mg/kg, LC‐MS‐RA) is listed as “up to 24 h”. For the same compound, in data set [2] (dried plasma), the “AUC0‐48h ratio of total radioactivity over parent compound” value was “about 17”. In addition, the clearance in data set [2] (male, CD-1, mouse, plasma, intravenous, 1 mg/kg) was 157 mL/min/kg. Moreover, in data set [2] (setting [9]), the AUC turned out to be 0.335 µM·h, the Cmax is 402 nM, the concentration at 0.083 h was 402 nM and the concentration at 0.5 h was 119 nM. For the same compound, in data set [2] (setting [9]), the concentration at 1 h was 22.3 nM, the concentration at 2 h was determined as 6 nM, the concentration at 4 h turned out to be 6.3 nM and the concentration at 8 h is 3.6 nM. Further, the concentration at 48 h in data set [2] (setting [9]) amounted to 6.7 nM. For the same compound, in data set [2] (single iv 1 mg/kg), the “Total detected radiolabeled components, plasma AUC0‐48 h” value amounted to 5.69 µM·h; the “Total detected radiolabeled components, plasma AUC0‐48 h (% AUC of total RA)” value was 100 % AUC of total RA; the “AUC0‐48 h … in plasma (% AUC of total RA)” value is recorded as 5.89 % AUC of total RA. The “Tlast of total radiolabeled components” value in data set [6] was determined as 48 h.
On to `Nc1ccn([C@@H]2O[C@H](CO)[C@@H](O)[C@H]2O)c(=O)n1` [Metabolite M5, cytidine], for which the “Amount … (urine + feces)” value in data set [1] (setting [7]) is recorded as 1.94 % of RA dose. The “Amount … (0–48)” value in data set [1] (setting [10]) is recorded as 0.102 % of RA dose. In data set [2] (setting [9]), the AUC stood at 0.0639 µM·h, the concentration at 0.5 h was found to be 44 nM, the concentration at 2 h is 8.6 nM and the concentration at 4 h is 10.3 nM. Further, in data set [2] (setting [9]), the concentration at 48 h was found to be 0 nM. Besides, the “AUC0‐48 h … in plasma (% AUC of total RA)” value in data set [2] (single iv 1 mg/kg, 1 mg/kg) is recorded as 1.12 % AUC of total RA.
